Measured values pooled from the literature.
Each line is one published result; the experiments were not run side by side.
NPY2R: Neuropeptide Y receptor type 2 (NPY2R, Homo sapiens, UniProt P49146)
Rock2: Rho-associated protein kinase 2 (Rock2, Rattus norvegicus, UniProt Q62868)
PTGS2: Prostaglandin G/H synthase 2 (PTGS2, Homo sapiens, UniProt P35354)
SIGMAR1: Sigma non-opioid intracellular receptor 1 (SIGMAR1, Cavia porcellus, UniProt Q60492)

Compound	target	test	system	conditions	inhibition [%]
O=C1N=C(N2CCCCN2)S/C1=C\c1ccc(F)cc1O	NPY2R	ligand displacement, radioligand		10 µM	< 10
Cc1ccc(Nc2nccc(N(C)c3ccc4c(C)n(C)nc4c3)n2)cc1S(N)(=O)=O	Rock2	enzyme activity, inhibitor		0.3 µM	11
CC(CN(C)C)C(Oc1cccc2ccccc12)c1cccs1 (centres unmarked)	Sigma intracellular receptor 2 (TMEM97, Homo sapiens, UniProt Q5BJF2)	ligand displacement, radioligand		10 µM	-4.5
COc1ccc(-c2cc(=O)c3c(O)cc(O[C@@H]4O[C@H](CO)[C@@H](O)[C@H](O)[C@H]4O)cc3o2)cc1O	PTGS2	enzyme activity, inhibitor		7.81 µg/mL	100
CN(Cc1ccc(NC(=O)C2=Cc3cc(-c4ccc(OCCCCCCCF)cc4)ccc3CCC2)cc1)C1CCOCC1	SIGMAR1	ligand displacement, radioligand		10 µM	14
O=C(Nc1ccc(S(=O)(=O)N2CCC(Cl)CC2)cc1)c1ccc([N+](=O)[O-])o1	NPY2R	ligand displacement, radioligand		10 µM	4
COc1ccc(CCC(C)N2CCc3cc(OC)c(OC)cc3C2)cc1 (centres unmarked)	SIGMAR1	ligand displacement, radioligand		0.1 µM	11
O=C(c1ccc(Cl)cc1)N(Cc1ccccc1)C1CCCCC1	Alpha-2B adrenergic receptor (ADRA2B, Homo sapiens, UniProt P18089)	cell-free assay		10 µM	7.2
O=c1cc(-c2ccc(O)c(O)c2)oc2cc(O)cc(O)c12	PTGS2	enzyme activity, inhibitor		0.49 µg/mL	45
CNC(=O)[C@@]12C[C@@H]1[C@@H](n1cnc3c(NC)nc(C#Cc4ccc(Cl)s4)nc31)[C@H](O)[C@@H]2O	SIGMAR1	ligand displacement, radioligand		10 µM	60 to 70
COc1cc(-c2cc(=O)c3c(O)cc(O)cc3o2)ccc1O	PTGS2	enzyme activity, inhibitor		0.49 µg/mL	0
CNC(=O)c1cc(Oc2ccc(NC(=O)Nc3ccc(Cl)c(C(F)(F)F)c3)cc2)ccn1	Rock2	enzyme activity, inhibitor		10 µM	44
CN(C)C1CCN(CC#Cc2nn(C3CCCC3)c3nc(NCc4ccccc4)ncc23)C1 (centres unmarked)	Dual specificity tyrosine-phosphorylation-regulated kinase 1A (DYRK1A, Homo sapiens, UniProt Q13627)	enzyme activity, inhibitor, FRET		0.1 µM	4
C=C[C@@]1(C)C=C2CC[C@@H]3[C@](C)(CCC[C@@]3(C)C(=O)O)[C@H]2CC1	PTGS2	enzyme activity, inhibitor		0.49 µg/mL	7.14
O=C(c1ccc(F)cc1)N(Cc1ccccc1)C1CCCCC1	NPY2R	cell-free assay		10 µM	-14
O=C(O)c1ccc(O)cc1	PTGS2	enzyme activity, inhibitor		0.98 µg/mL	32.2
CCN1CCN(Cc2ccc(NC(=O)c3ccc(C)c(Oc4ccnc5[nH]ccc45)c3)cc2C(F)(F)F)CC1	Inositol-tetrakisphosphate 1-kinase (Homo sapiens, UniProt Q13572)	target engagement in cells, inhibitor, chemoproteomics	Huh-7	10 µM	-35.5
